According to ChEMBL document CHEMBL1139042, “1,3-Disubstituted-imidazo[1,5-a]pyrazines as insulin-like growth-factor-I receptor (IGF-IR) inhibitors” (Bioorg Med Chem Lett, 2007):

Legend:
[1] = target: T1, Insulin-like growth factor 1 receptor (Homo sapiens, UniProt P08069); experiment: Inhibition of human recombinant GST-IGF1R activity
[2] = target: T1, Insulin-like growth factor 1 receptor; experiment: Inhibition of IGF1-stimulated phosphorylation of human recombinant IGF1R expressed in NIH3T3 cells; format: cell-based
[3] = Cmax in CD1 mouse at 50 mg/kg, po; format: ADME, organism-based; parameters: dose 50 mg/kg, route oral; conditions: in vivo
How it was run: (§1)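 Female CD-1 mice, 6–10 weeks old, received a single 1 mg/kg IV tail-vein dose or a single 50 mg/kg oral gavage dose. The oral vehicle varied by compound: 30:70 PEG-400:WFI with Labrafil, 50:50 PEG-400:WFI, or 50:50 PEG-400:5% citric acid. Three animals were sacrificed per timepoint and blood was taken into EDTA by cardiac puncture. Plasma (1500g, 10 min) was methanol-precipitated and analysed by HPLC-MS/MS against spiked mouse-plasma calibrants. Parameters came from non-compartmental analysis of median (n=3) concentrations.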

[4] = AUC (0 to infinity) in CD1 mouse at 50 mg/kg, po; format: ADME, organism-based; parameters: time infinity, dose 50 mg/kg, route oral; conditions: plasma; how it was run: as §1
[5] = Oral bioavailability in CD1 mouse at 50 mg/kg, po; format: ADME, organism-based; conditions: in vivo; how it was run: as §1
[6] = Half life in CD1 mouse at 1 mg/kg, iv; format: ADME, organism-based; parameters: dose 1 mg/kg, route intravenous; conditions: in vivo; how it was run: as §1
[7] = target: Tyrosine-protein kinase ABL1 (Homo sapiens) (UniProt P00519); experiment: Inhibition of Abl at 10 uM
How it was run: (§2)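 Radiometric kinase profiling was run as an outsourced panel on recombinant purified enzymes.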

Homo sapiens [8] = organism: Homo sapiens; experiment: Inhibition of Cdk2/Cyclin A at 10 uM; how it was run: as §2
Homo sapiens [9] = organism: Homo sapiens; experiment: Inhibition of Cdk2/Cyclin E at 10 uM; how it was run: as §2
[10] = target: Serine/threonine-protein kinase Chk2 (Homo sapiens) (UniProt O96017); experiment: Inhibition of Chk2 at 10 uM; how it was run: as §2
Homo sapiens [11] = organism: Homo sapiens; experiment: Inhibition of PKA at 10 uM; how it was run: as §2
[12] = target: Tyrosine-protein kinase Fes/Fps (Homo sapiens) (UniProt P07332); experiment: Inhibition of Fes at 10 uM; how it was run: as §2
[13] = target: Casein kinase II subunit alpha (Homo sapiens) (UniProt P68400); experiment: Inhibition of CK2 at 10 uM; how it was run: as §2
[14] = target: RAF proto-oncogene serine/threonine-protein kinase (Homo sapiens) (UniProt P04049); experiment: Inhibition of c-Raf at 10 uM; how it was run: as §2
[15] = target: T2, Inhibitor of nuclear factor kappa-B kinase subunit beta (Homo sapiens) (UniProt O14920); experiment: Inhibition of IKK-beta at 10 uM; how it was run: as §2
T2 sequence (whole entry): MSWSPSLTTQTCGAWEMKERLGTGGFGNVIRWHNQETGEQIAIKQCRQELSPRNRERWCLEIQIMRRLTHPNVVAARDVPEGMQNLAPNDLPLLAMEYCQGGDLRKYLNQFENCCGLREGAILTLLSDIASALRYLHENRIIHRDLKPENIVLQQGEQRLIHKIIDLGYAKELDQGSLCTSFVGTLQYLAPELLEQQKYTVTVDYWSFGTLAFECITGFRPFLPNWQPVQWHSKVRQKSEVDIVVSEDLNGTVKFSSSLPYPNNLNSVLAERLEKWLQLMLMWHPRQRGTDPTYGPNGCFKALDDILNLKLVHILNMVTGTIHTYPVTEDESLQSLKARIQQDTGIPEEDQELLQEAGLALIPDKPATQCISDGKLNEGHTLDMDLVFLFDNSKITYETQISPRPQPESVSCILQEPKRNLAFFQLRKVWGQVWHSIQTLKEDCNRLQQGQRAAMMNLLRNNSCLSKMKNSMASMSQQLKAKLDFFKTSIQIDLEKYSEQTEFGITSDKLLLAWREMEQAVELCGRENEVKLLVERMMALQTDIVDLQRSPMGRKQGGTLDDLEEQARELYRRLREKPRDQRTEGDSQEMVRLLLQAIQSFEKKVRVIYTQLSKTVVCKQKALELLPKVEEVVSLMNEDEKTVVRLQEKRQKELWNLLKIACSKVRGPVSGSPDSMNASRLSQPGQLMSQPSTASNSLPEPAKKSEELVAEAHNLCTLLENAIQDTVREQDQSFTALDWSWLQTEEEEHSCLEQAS

[16] = target: Ribosomal protein S6 kinase beta-1 (Homo sapiens) (UniProt P23443); experiment: Inhibition of p70S6K at 10 uM; how it was run: as §2
[17] = target: Platelet-derived growth factor receptor beta (Homo sapiens) (UniProt P09619); experiment: Inhibition of PDGFRbeta at 10 uM; how it was run: as §2
Homo sapiens [18] = organism: Homo sapiens; experiment: Inhibition of PKBalpha at 10 uM; how it was run: as §2
[19] = target: Protein kinase C alpha type (Homo sapiens) (UniProt P17252); experiment: Inhibition of PKCalpha at 10 uM; how it was run: as §2
[20] = target: 3-phosphoinositide-dependent protein kinase 1 (PDPK1) (Homo sapiens) (UniProt O15530); experiment: Inhibition of PDK1 at 10 uM
[21] = target: Mitogen-activated protein kinase 1 (ERK2) (Homo sapiens) (UniProt P28482); experiment: Inhibition of MAPK2 at 10 uM
Sequence of Mitogen-activated protein kinase 1 (ERK2) (Homo sapiens) (P28482 whole entry, looked up): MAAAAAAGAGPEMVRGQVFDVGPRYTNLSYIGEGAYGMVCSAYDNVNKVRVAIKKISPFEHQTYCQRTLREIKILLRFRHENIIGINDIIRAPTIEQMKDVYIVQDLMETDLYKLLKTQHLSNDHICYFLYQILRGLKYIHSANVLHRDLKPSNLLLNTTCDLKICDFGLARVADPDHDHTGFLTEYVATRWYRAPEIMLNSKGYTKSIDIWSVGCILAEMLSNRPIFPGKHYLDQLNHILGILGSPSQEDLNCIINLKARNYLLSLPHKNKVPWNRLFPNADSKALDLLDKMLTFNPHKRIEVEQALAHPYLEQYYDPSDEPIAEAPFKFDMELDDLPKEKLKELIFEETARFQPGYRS

T1 sequence (P08069 31-736 limits assumed): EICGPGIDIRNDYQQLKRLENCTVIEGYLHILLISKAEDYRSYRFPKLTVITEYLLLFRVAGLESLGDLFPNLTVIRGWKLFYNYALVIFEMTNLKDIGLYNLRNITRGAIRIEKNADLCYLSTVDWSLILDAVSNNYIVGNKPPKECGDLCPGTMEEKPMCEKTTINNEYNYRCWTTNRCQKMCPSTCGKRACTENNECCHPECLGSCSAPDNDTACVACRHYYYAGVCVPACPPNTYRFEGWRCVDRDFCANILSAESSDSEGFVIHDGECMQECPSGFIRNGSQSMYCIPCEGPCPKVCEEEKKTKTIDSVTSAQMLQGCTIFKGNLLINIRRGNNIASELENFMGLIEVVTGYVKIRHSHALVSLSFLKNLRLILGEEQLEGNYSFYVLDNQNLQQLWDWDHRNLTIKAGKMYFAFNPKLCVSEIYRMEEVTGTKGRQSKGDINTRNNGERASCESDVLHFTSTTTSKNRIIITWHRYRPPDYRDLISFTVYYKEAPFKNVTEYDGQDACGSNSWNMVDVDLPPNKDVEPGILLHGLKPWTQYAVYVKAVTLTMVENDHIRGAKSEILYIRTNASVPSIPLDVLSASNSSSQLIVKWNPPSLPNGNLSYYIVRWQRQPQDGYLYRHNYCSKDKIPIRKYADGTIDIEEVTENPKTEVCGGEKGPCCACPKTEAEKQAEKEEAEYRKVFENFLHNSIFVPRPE
T1 sequence (P08069 741-1367 limits assumed): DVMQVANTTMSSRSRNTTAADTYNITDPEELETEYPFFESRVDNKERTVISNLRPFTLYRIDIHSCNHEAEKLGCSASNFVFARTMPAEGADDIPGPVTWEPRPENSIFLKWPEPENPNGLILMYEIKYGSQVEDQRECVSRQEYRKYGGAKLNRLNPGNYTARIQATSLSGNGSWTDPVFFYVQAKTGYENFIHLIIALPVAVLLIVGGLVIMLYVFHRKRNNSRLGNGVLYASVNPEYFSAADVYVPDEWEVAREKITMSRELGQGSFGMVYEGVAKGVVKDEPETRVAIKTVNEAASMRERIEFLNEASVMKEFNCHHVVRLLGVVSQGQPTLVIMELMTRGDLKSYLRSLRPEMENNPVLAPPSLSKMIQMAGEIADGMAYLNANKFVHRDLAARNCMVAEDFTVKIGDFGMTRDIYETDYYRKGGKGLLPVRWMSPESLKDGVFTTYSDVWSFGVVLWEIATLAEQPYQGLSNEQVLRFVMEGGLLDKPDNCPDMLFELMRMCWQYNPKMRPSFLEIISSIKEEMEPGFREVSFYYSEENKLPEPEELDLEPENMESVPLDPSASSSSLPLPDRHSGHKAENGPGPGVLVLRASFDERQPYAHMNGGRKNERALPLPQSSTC
Sequence of 3-phosphoinositide-dependent protein kinase 1 (PDPK1) (Homo sapiens) (O15530 whole entry, looked up): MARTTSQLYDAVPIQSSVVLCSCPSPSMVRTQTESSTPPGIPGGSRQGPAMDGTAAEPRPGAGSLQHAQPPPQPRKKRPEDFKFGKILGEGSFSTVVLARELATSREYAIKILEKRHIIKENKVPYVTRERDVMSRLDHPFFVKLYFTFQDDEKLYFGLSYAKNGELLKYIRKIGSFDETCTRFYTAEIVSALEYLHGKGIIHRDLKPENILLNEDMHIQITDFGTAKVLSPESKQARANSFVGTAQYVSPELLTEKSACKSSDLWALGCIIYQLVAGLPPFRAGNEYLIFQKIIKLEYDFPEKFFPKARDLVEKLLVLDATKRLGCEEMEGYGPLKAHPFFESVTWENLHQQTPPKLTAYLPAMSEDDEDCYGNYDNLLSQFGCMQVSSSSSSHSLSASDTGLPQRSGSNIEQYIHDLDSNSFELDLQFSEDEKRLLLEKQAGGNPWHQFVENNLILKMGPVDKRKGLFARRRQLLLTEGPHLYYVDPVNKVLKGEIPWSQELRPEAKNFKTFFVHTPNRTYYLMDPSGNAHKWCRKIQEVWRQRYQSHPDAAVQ
Sequence of Casein kinase II subunit alpha (Homo sapiens) (P68400 whole entry, looked up): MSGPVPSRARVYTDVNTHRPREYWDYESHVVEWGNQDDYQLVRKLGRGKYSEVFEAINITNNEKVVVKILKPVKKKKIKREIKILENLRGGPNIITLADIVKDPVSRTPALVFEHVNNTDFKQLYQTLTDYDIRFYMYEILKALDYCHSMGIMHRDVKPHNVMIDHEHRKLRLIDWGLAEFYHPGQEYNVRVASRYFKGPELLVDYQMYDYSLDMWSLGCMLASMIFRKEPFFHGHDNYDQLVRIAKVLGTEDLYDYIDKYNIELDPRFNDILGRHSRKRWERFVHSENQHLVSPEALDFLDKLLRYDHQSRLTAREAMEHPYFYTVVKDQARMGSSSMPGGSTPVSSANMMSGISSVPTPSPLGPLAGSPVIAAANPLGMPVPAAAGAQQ
Sequence of Platelet-derived growth factor receptor beta (Homo sapiens) (P09619 whole entry): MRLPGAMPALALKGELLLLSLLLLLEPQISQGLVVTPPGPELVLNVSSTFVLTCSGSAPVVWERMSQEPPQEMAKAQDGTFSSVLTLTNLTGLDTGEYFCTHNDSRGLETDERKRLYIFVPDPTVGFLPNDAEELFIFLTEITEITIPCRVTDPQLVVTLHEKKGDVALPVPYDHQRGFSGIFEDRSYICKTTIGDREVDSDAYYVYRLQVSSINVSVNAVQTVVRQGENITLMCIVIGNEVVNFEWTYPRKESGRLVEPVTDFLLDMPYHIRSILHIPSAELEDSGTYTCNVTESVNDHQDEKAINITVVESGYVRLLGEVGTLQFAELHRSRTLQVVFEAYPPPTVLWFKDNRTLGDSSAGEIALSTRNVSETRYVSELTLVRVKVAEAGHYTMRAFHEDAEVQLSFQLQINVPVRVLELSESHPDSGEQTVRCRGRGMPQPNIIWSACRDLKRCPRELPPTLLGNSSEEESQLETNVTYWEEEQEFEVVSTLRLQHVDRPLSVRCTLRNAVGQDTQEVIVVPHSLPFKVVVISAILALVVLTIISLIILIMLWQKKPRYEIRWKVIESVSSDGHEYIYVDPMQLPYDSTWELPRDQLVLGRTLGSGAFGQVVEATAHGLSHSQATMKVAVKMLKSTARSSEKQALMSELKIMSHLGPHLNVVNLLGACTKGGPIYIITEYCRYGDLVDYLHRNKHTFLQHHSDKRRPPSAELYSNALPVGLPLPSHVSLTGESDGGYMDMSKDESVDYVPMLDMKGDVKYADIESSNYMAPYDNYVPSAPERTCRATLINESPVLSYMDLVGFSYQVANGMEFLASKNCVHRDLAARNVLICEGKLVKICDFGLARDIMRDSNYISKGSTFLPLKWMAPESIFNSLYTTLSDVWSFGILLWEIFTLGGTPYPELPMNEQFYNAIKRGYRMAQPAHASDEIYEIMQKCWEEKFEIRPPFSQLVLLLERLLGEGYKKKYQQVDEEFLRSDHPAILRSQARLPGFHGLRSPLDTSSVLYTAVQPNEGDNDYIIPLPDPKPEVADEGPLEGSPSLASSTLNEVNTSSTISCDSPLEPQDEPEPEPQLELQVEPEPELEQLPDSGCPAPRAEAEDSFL
Sequence of Tyrosine-protein kinase Fes/Fps (Homo sapiens) (P07332 whole entry): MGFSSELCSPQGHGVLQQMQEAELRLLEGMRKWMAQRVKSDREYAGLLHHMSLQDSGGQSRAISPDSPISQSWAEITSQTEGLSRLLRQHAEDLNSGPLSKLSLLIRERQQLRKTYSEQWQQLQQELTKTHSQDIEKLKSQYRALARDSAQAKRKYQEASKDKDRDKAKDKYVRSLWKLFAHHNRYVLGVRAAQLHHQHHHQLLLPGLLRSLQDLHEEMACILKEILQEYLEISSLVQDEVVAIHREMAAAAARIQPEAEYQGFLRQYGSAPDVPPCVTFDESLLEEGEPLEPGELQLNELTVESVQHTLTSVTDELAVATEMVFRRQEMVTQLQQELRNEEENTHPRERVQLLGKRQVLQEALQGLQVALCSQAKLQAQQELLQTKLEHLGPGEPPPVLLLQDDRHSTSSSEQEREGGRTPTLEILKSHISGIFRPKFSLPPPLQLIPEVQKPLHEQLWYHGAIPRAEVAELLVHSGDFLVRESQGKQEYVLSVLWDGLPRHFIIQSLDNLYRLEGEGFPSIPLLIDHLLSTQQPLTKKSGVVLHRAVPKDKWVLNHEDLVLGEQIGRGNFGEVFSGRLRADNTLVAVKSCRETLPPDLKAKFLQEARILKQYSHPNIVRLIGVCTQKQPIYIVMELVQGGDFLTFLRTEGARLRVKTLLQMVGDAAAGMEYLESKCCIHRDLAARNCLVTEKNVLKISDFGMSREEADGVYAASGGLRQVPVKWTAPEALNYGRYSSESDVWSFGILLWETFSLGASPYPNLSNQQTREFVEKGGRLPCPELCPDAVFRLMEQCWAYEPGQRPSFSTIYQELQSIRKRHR

Structure (SMILES) | IC50 [1] [nM] | IC50 [2] [nM] | Cmax [3] [nM] | AUC(0-inf) [4] [ng·h/mL] | bioavailability [5] [%] | half-life [6] [h] | other results
NC[C@H]1C[C@@H](c2nc(-c3cccc(OCc4ccccc4)c3)c3c(N)nccn32)C1 | 60 | 690 | – | – | – | – | –
Nc1nccn2c(C3CCC3)nc(-c3cccc(OCc4ccccc4)c3)c12 | 606 | 1160 | 860 | 1760 | 47 | 1.3 | –
Nc1nccn2c(C3CCC3)nc(-c3ccc(Oc4ccccc4)cc3)c12 | > 10000 | – | – | – | – | – | –
Nc1nccn2c1c(-c1cccc(OCc3ccccc3)c1)nc2[C@H]1CC[C@H](CN2CCC2)CC1 | 81 | 398 | – | – | – | – | –
Nc1nccn2c1c(-c1cccc(OCc3ccccc3)c1)nc2[C@H]1CC[C@H](C(N)=O)CC1 | – | – | 2220 | 1320 | 34 | 0.63 | –
NC[C@H]1CC[C@H](c2nc(-c3cccc(OCc4ccccc4)c3)c3c(N)nccn32)CC1 | 119 | 534 | 2850 | 3930 | 47 | 2.29 | inhibition [7]: < 50%; inhibition (Homo sapiens [8]): < 50%; inhibition (Homo sapiens [9]): < 50%; inhibition [10]: < 50%; inhibition (Homo sapiens [11]): < 50%; inhibition [12]: < 50%; inhibition [13]: < 50%; inhibition [14]: < 50%; inhibition [15]: < 50%; inhibition [16]: < 50%; inhibition [17]: < 50%; inhibition (Homo sapiens [18]): < 50%; inhibition [19]: < 50%; inhibition [20]: < 50%; inhibition [21]: < 50%
NC[C@H]1CC[C@@H](c2nc(-c3cccc(OCc4ccccc4)c3)c3c(N)nccn32)CC1 | 228 | 560 | – | – | – | – | –
COc1ccc(-c2nc(C3CCC3)n3ccnc(N)c23)cc1OCc1ccccc1 | 1350 | – | – | – | – | – | –
